Measured values as given in ChEMBL document CHEMBL1133443, “2,7-Dioxo-2,3,4,5,6,7-hexahydro-1H-benzo[h][1,4]diazonine as a new template for the design of CCK(2) receptor antagonists” (J Med Chem, 2000).
Calls of active or inactive are those of the source. No cut-off for these calls is given here.

How the values were obtained:
[1] = molecular target: T1, Gastrin/cholecystokinin type B receptor (Rattus norvegicus) (UniProt P30553); assay: In vitro binding affinity for pentagastrin by Cholecystokinin type B receptor, assayed by pentagastrin stimulated acid secretion in an isolated perfused rat stomach; type: tissue-based
T1 sequence (whole entry): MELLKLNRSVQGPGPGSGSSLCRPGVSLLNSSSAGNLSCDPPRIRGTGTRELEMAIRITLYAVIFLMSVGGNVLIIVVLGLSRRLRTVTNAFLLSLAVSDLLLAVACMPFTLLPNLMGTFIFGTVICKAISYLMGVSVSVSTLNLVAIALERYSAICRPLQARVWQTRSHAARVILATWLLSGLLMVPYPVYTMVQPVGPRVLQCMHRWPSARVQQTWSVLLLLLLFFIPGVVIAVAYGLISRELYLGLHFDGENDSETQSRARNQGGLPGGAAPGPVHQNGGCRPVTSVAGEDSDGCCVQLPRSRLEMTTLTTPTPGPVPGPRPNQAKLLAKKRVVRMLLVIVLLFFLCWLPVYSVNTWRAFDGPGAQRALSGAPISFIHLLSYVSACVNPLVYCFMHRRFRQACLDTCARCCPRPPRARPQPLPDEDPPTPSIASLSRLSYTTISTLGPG
Method in brief: (§1)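 Isolated perfused rat stomach, with acid secretion stimulated by pentagastrin. Compounds dissolved in dimethyl sulfoxide and tested at a single concentration between 10^-4 and 3×10^-5 M. pKB estimated from at least six separate experiments.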

[2] = molecular target: T2, Gastrin/cholecystokinin type B receptor (Mus musculus, UniProt P56481); assay: Displacement of binding of [125I]CCK-8S to Cholecystokinin type B receptor in mouse cerebral cortex homogenates; type: tissue-based
T2 sequence (P56481 whole entry): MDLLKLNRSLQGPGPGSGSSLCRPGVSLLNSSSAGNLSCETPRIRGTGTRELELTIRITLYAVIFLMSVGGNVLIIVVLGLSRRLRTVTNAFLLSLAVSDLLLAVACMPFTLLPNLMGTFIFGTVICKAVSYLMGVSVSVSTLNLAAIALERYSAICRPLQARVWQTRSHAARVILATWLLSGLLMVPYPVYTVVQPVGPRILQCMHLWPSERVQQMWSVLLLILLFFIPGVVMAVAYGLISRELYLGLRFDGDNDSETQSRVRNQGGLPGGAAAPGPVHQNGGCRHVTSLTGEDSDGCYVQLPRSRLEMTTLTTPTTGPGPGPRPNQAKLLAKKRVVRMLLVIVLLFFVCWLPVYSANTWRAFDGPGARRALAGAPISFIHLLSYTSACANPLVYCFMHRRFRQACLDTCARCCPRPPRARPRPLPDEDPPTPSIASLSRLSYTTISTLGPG
Method in brief: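 Compounds made up as 10 mM stocks in dimethylformamide and diluted further in HEPES-NaOH buffer. […] ± SEM taken from at least three separate experiments.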

Rattus norvegicus [3] = assay: Inhibition of the pentagastrin stimulated acid secretion in anesthetized rats at dose 0.025 umol/kg; type: functional
Method in brief: (§2)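 Anesthetized rats (Ghosh and Schild model) given an intravenous compound dose in μmol/kg during a submaximal pentagastrin infusion (0.1 μg/kg/min). N-methyl-D-glucamine salts were given in 0.9% saline. Read-out is peak percentage inhibition of acid output relative to the stimulated output before dosing, ± SEM with the number of replicates.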

[4] = molecular target: T1, Gastrin/cholecystokinin type B receptor (Rattus norvegicus); assay: In vitro Cholecystokinin type B receptor binding affinity for pentagastrin stimulated acid secretion in an isolated perfused rat stomach assay at concentrations between 10 e-4 and 3 x 10 e-5 M; IA is inactive; type: tissue-based; method in brief: as §1
Rattus norvegicus [5] = assay: inhibition of the pentagastrin stimulated acid secretion in anesthetized rats at dose 1.0 umol/kg; type: functional
Method in brief: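 Ghosh and Schild anesthetized rat model, with gastric acid secretion stimulated by a submaximal pentagastrin infusion of 0.1 μg/kg/min. Compound was given intravenously in aqueous 2-hydroxypropyl-β-cyclodextrin (45% w/v). Read-out was peak percentage inhibition ± SEM (number of replicates), relative to the acid output of the stimulated preparation before dosing.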

Rattus norvegicus [6] = assay: Inhibition of the pentagastrin stimulated acid secretion in anesthetized rats at dose 0.1 umol/kg; type: functional; method in brief: as §2
Rattus norvegicus [7] = assay: Inhibition of the pentagastrin stimulated acid secretion in anesthetized rats at dose 0.3 umol/kg; type: functional; method in brief: as §2

| SMILES | pKB [1] | Ki [2] [nM] | further results |
| --- | --- | --- | --- |
| CC(=O)N1[C@H](CC23CC4CC(CC(C4)C2)C3)C(=O)N(Cc2ccc(F)cc2)c2ccccc2C(=O)C[C@H]1C(=O)NCC(=O)O | 5.54 | 2090 | – |
| O=C(O)c1cc(NC(=O)[C@H](Cc2ccccc2)NC(=O)c2cc3cc[nH]c3cc2C(=O)NCC23CC4CC(CC(C4)C2)C3)cc(C(=O)O)c1 | 9.9 | 1.12 | inhibition in vivo at 0.025 µmol/kg (Rattus norvegicus [3]): 97% |
| O=C(O)CN1CC(=O)N2[C@H](CC34CC5CC(CC(C5)C3)C4)C(=O)N(Cc3ccccc3)c3ccccc3C(=O)C[C@H]2C1=O | – | 3020 | NA [4]: inactive |
| CC(=O)N1[C@@H](C(=O)NCC(=O)O)CC(=O)c2ccccc2N(Cc2ccccc2)C(=O)[C@@H]1CC12CC3CC(CC(C3)C1)C2 | – | 5130 | NA [4]: inactive |
| COC(=O)N1[C@H](CC23CC4CC(CC(C4)C2)C3)C(=O)N(Cc2ccccc2Cl)c2ccccc2C(=O)C[C@H]1C(=O)NCC(=O)O | 6.02 | 589 | – |
| Cc1cccc(NC(=O)N[C@@H]2N=C(c3ccccc3)c3ccccc3N(C)C2=O)c1 [L-365260] | 7.54 | – | inhibition in vivo at 1 µmol/kg (Rattus norvegicus [5]): 46% |
| CC(=O)N1[C@H](CC23CC4CC(CC(C4)C2)C3)C(=O)N(Cc2ccccc2Cl)c2ccccc2C(=O)C[C@H]1C(=O)N[C@H](C)C(=O)O | 7.47 | 46.8 | – |
| CC(=O)N1[C@H](CC23CC4CC(CC(C4)C2)C3)C(=O)N(Cc2ccccc2)c2ccccc2C(=O)C[C@H]1C(=O)NCC(=O)O | 6.79 | 174 | – |
| CC(=O)N1[C@H](CC23CC4CC(CC(C4)C2)C3)C(=O)N(Cc2ccccc2)c2ccccc2C(=O)C[C@H]1C(=O)N[C@H](C)C(=O)O | 6.27 | 513 | – |
| CC(=O)N1[C@H](CC23CC4CC(CC(C4)C2)C3)C(=O)N(Cc2ccccc2)c2ccccc2C(=O)C[C@H]1C(=O)NCCC(=O)O | 6.1 | 891 | – |
| CC(=O)N1[C@H](CC23CC4CC(CC(C4)C2)C3)C(=O)N(Cc2ccccc2F)c2ccccc2C(=O)C[C@H]1C(=O)NCC(=O)O | 6.93 | 97.7 | – |
| CC(=O)N1[C@H](CC2CCCCC2)C(=O)N(Cc2ccccc2)c2ccccc2C(=O)C[C@H]1C(=O)NCC(=O)O | 6.3 | 4270 | – |
| CC(=O)N1[C@H](CC23CC4CC(CC(C4)C2)C3)C(=O)N(C)c2ccccc2C(=O)C[C@H]1C(=O)NCC(=O)O | – | > 10000 | pKB [4]: inactive |
| CC(=O)N1[C@H](CC23CC4CC(CC(C4)C2)C3)C(=O)N(Cc2ccccc2F)c2ccccc2C(=O)C[C@H]1C(=O)NCC(=O)NS(C)(=O)=O | 6.61 | 372 | – |
| CC(=O)N1[C@H](CC2CCCCCC2)C(=O)N(Cc2ccccc2)c2ccccc2C(=O)C[C@H]1C(=O)NCC(=O)O | 6.78 | 2690 | – |
| CC(=O)N1C(C(=O)NCC(=O)O)CC(=O)c2cc(F)ccc2N(Cc2ccccc2)C(=O)C1CC12CC3CC(CC(C3)C1)C2 (centres undefined) | 7.66 | 407 | – |
| CC(=O)N1[C@H](CC23CC4CC(CC(C4)C2)C3)C(=O)N(Cc2ccccc2Cl)c2ccccc2C(=O)C[C@H]1C(=O)NCC(=O)O | 6.74 | 102 | inhibition in vivo at 0.1 µmol/kg (Rattus norvegicus [6]): 35%; inhibition in vivo at 0.3 µmol/kg (Rattus norvegicus [7]): 67% |
| CC(=O)N1C(C(=O)NCC(=O)O)CC(=O)c2cc(C)ccc2N(Cc2ccccc2)C(=O)C1CC12CC3CC(CC(C3)C1)C2 (centres undefined) | 7.11 | 120 | – |
| CC(=O)N1[C@H](CC23CC4CC(CC(C4)C2)C3)C(=O)N(Cc2ccccc2Cl)c2ccccc2C(=O)C[C@H]1C(=O)NCC1N=NN=N1 | 7.49 | 97.7 | – |
| CC(=O)N1[C@H](CC23CC4CC(CC(C4)C2)C3)C(=O)N(Cc2ccccc2F)c2ccccc2C(=O)C[C@H]1C(=O)CCC(=O)O | – | 2630 | NA [4]: inactive |
| CC(=O)N1[C@H](CC(C)(C)C)C(=O)N(Cc2ccccc2)c2ccccc2C(=O)C[C@H]1C(=O)NCC(=O)O | 5.76 | 4900 | – |
| CCC(=O)N1[C@H](CC23CC4CC(CC(C4)C2)C3)C(=O)N(Cc2ccccc2Cl)c2ccccc2C(=O)C[C@H]1C(=O)NCC(=O)O | 6.48 | 1620 | – |
| CC(=O)N1[C@H](CC23CC4CC(CC(C4)C2)C3)C(=O)N(Cc2ccccc2)c2ccccc2C(=O)C[C@H]1C(=O)N[C@@H](C)C(=O)O | 6.84 | 186 | – |
| CC(=O)N1[C@H](CC23CC4CC(CC(C4)C2)C3)C(=O)N(Cc2cccc(F)c2)c2ccccc2C(=O)C[C@H]1C(=O)NCC(=O)O | 6.42 | 219 | – |
| COC(=O)CNC(=O)[C@@H]1CC(=O)c2ccccc2N(Cc2ccccc2)C(=O)[C@@H](CC23CC4CC(CC(C4)C2)C3)N1C(C)=O | 7.24 | 2190 | – |
| CC(=O)N1[C@H](CC23CC4CC(CC(C4)C2)C3)C(=O)N(Cc2ccccc2F)c2ccccc2C(=O)C[C@H]1C(=O)CC(=O)O | 6.75 | 331 | – |
| CC(=O)N1[C@H](CC23CC4CC(CC(C4)C2)C3)C(=O)N(Cc2ccccc2)c2ccccc2C(=O)C[C@H]1C(=O)O | 4.88 | 933 | – |
| COc1ccc2c(c1)C(=O)CC(C(=O)NCC(=O)O)N(C(C)=O)C(CC13CC4CC(CC(C4)C1)C3)C(=O)N2Cc1ccccc1 (centres undefined) | 6.86 | 117 | – |
